Laboratory results reported in ChEMBL document CHEMBL1135024, “Studies toward the discovery of the next generation of antidepressants. Part 2: incorporating a 5-HT(1A) antagonist component into a class of serotonin reuptake inhibitors” (Bioorg Med Chem Lett, 2002).

What was measured:
[1] = biological target: T1, 5-hydroxytryptamine receptor 1A (Homo sapiens, UniProt P08908); assay: Antagonism of 5-hydroxytryptamine 1A receptor was determined in vitro using a [35S]GTP-gamma-S,; type: functional
T1 sequence (P08908 whole entry): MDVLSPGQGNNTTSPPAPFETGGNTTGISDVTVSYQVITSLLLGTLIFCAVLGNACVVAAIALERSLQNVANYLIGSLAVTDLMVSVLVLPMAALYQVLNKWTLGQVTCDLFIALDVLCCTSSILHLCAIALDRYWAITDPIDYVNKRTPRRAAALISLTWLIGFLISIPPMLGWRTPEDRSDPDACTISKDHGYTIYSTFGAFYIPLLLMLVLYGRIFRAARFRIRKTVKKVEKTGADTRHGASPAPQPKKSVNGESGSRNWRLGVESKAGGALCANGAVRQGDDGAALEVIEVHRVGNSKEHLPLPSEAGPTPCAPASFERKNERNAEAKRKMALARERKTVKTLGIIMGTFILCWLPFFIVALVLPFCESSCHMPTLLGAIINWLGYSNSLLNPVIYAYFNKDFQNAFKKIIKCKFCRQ

[2] = biological target: T1, 5-hydroxytryptamine receptor 1A; assay: Antagonism of 5-hydroxytryptamine 1A receptor determined in vitro; type: functional
[3] = biological target: Sodium-dependent serotonin transporter (Rattus norvegicus, UniProt P31652); assay: Affinity for RB Serotonin transporter was determined in vitro by incubating compound
In short: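 Radioligand binding to the 5-HT transporter with [³H]-paroxetine. Ki values are the mean of 2–3 experiments, each run in triplicate at six concentrations. 95% confidence limits were generally within 15% of the mean.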

[4] = biological target: T2, 5-hydroxytryptamine receptor 1A (Homo sapiens) (UniProt P08908); assay: In vitro agonist activity at the 5-hydroxytryptamine 1A receptor; type: functional
T2 sequence (whole entry): T1 sequence (P08908 whole entry)

[5] = biological target: Sodium-dependent serotonin transporter (Homo sapiens, UniProt P31645); assay: Affinity for HC Serotonin transporter determined in vitro by incubating compound and [3H]5-HT with human carcinoma (Jar cells), previously treated with staurosporine; type: cell-based
In short: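 Read-out is specific [³H]-5-HT uptake into Jar human carcinoma cells pretreated with staurosporine to enhance transporter expression, after incubation with the test compound.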

[6] = biological target: T2, 5-hydroxytryptamine receptor 1A (Homo sapiens); assay: Agonist activity at the 5-hydroxytryptamine 1A receptor was determined in vitro using a [35S]GTP-gamma-S,; type: functional
[7] = biological target: T3, Adrenergic receptor alpha-1 (Rattus norvegicus, UniProt P15823+P23944+P43140); assay: In vitro binding affinity towards Alpha-1 adrenergic receptor was determined by the displacement of [3H]prazosin; type: protein assay
T3 sequence (P15823 whole entry): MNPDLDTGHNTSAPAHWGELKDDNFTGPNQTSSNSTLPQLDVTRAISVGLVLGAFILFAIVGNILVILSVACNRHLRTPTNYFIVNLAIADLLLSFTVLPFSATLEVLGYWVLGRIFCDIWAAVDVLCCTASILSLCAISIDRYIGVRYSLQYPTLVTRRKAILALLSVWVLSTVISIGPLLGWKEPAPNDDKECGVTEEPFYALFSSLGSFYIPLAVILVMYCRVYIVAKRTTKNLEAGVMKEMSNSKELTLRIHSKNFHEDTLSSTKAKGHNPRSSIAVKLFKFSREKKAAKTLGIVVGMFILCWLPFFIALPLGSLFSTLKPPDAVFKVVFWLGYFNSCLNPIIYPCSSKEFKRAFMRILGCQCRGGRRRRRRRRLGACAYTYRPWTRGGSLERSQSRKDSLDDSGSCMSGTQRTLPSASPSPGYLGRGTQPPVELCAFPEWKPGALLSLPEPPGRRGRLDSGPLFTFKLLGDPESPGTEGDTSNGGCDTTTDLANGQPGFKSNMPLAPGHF
T3 sequence (P23944 whole entry): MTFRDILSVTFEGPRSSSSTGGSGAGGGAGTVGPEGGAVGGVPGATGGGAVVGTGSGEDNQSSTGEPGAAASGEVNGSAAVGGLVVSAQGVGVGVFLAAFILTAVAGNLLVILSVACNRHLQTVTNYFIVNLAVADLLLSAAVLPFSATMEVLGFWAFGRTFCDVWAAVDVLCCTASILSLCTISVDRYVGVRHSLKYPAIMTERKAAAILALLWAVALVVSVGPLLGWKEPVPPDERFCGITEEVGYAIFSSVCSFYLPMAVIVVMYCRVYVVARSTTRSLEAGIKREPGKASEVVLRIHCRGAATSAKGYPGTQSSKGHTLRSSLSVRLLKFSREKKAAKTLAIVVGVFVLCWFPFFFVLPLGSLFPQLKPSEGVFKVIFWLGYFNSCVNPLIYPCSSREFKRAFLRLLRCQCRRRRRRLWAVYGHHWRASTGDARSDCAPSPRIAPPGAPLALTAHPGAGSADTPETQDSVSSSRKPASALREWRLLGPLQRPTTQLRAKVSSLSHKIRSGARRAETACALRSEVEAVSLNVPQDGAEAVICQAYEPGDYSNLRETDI
T3 sequence (P43140 whole entry): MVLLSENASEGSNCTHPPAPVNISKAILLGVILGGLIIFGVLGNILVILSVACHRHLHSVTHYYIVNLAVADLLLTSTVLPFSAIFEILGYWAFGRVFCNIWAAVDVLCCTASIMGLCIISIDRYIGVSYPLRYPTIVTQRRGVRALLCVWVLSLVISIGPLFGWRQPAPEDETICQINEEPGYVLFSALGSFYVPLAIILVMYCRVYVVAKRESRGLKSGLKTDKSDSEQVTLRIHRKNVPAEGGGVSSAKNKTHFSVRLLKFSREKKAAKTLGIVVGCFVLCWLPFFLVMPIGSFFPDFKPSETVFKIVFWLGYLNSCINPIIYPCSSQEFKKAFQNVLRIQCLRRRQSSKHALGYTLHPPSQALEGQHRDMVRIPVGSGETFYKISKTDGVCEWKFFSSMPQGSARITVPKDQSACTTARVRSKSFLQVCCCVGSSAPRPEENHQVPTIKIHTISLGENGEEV
In short: (§1)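 Displacement binding: [³H]-prazosin for α1 and [³H]-8-OH-DPAT for human 5-HT1A. Ki values are the mean of 2–3 experiments at six concentrations, each in triplicate. 95% confidence limits were generally within 15% of the mean.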

[8] = biological target: T1, 5-hydroxytryptamine receptor 1A; assay: In vitro binding affinity towards Human 5-hydroxytryptamine 1A receptor by the displacement of [3H]8-OH-DPAT; type: single protein; in short: as §1
[9] = biological target: T1, 5-hydroxytryptamine receptor 1A; assay: Antagonism at the 5-hydroxytryptamine 1A receptor was determined in vitro using a [35S]GTP-gamma-S,; type: functional
[10] = biological target: T1, 5-hydroxytryptamine receptor 1A; assay: Antagonism at the 5-hydroxytryptamine 1A receptor in vitro; type: functional
[11] = biological target: T2, 5-hydroxytryptamine receptor 1A (Homo sapiens); assay: Agonist activity at the 5-hydroxytryptamine 1A receptor determined in vitro using a [35S]GTP-gamma-S,; type: functional

Chain of Sodium-dependent serotonin transporter (Homo sapiens, UniProt P31645) (P31645 whole entry): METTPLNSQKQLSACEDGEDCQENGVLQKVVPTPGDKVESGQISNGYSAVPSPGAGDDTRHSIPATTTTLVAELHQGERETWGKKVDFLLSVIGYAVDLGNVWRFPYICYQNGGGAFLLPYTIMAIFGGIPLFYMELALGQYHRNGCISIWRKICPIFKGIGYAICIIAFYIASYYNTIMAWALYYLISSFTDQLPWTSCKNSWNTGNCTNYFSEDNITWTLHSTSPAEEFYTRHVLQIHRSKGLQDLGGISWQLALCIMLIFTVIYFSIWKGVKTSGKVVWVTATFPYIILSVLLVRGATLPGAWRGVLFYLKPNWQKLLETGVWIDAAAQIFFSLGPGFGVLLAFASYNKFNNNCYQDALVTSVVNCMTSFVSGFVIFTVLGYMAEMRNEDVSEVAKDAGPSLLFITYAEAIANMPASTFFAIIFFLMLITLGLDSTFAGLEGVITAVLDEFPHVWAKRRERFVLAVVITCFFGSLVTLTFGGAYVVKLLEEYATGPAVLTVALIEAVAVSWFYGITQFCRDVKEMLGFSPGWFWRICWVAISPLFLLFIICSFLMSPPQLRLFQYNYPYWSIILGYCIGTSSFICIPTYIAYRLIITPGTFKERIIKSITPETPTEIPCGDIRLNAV
Chain of Sodium-dependent serotonin transporter (Rattus norvegicus, UniProt P31652) (P31652 whole entry): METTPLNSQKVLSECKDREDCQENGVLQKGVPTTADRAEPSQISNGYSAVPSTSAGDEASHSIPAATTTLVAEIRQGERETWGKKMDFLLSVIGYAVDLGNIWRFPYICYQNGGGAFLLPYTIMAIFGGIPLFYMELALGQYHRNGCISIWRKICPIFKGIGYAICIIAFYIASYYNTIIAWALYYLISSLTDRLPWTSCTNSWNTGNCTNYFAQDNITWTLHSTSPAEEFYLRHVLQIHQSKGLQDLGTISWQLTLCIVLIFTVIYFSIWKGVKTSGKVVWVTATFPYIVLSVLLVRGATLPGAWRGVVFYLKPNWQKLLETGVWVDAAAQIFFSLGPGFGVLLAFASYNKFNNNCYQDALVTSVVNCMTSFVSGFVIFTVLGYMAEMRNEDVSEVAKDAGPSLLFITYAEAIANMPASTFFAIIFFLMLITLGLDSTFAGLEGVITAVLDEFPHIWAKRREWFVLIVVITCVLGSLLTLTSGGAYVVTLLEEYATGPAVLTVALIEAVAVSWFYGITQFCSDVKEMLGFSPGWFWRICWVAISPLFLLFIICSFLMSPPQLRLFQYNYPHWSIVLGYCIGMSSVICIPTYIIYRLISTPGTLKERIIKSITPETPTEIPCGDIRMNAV

| SMILES | IC50 [1] [nM] | IC50 [2] [nM] | Ki [3] [nM] | Emax [4] | Ki [5] [nM] | Emax [6] | Ki [7] [nM] | Ki [8] [nM] | IC50 [9] [nM] | IC50 [10] [nM] | Emax [11] |
| --- | --- | --- | --- | --- | --- | --- | --- | --- | --- | --- | --- |
| Fc1ccc2[nH]cc(C3=CCN(CCOc4cccc5c4OCCO5)CC3)c2c1 | 684 | 1040 | 1.17 | 0 | 46.9 | 11 | 30 |  |  |  |  |
| C1=C(c2c[nH]c3ccccc23)CCN(CCOc2cccc3c2OCCO3)C1 | 222 | 115 | 0.17 | 0 | 45 | 21 | 4.7 |  |  |  |  |
| C1=C(c2c[nH]c3ccccc23)CCN(CCOc2cccc3ncccc23)C1 | 524 | 686 | 0.23 | 0 | 93.6 | 14 | 3.6 | 92.6 |  |  |  |
| Fc1ccc2[nH]cc(CC3CCN(CCOc4cccc5c4OCCO5)CC3)c2c1 |  |  | 0.01 |  |  |  |  |  |  |  |  |
| C1=C(c2c[nH]c3ncccc23)CCN(CCOc2cccc3ncccc23)C1 |  | 90 |  | 0 | 387 | 0 | 78 |  | 181 |  |  |
| C1=C(c2c[nH]c3ncccc23)CCN(CCOc2cccc3c2OCCO3)C1 |  |  |  | 0 | 276 | 30 | 33 |  |  | 969 |  |
| C1=C(c2c[nH]c3ccccc23)CCN(CCOc2cccc3[nH]ccc23)C1 |  | 33 | 0.03 | 0 | 41.2 |  | 0.19 | 21.6 | 115 |  | 7.5 |
| Fc1ccc2c(C3=CCN(CCOc4cccc5c4OCCO5)CC3)c[nH]c2c1 |  |  | 0.15 |  | 19.8 | 53 | 4.1 | 83.6 |  |  |  |
| C1=C(c2c[nH]c3ncccc23)CCN(CCOc2cccc3[nH]ccc23)C1 | 38.9 | 12 |  | 0 | 175 | 7 | 0.9 |  |  |  |  |
| Fc1ccc2c(C3CCN(CCOc4cccc5c4OCCO5)CC3)c[nH]c2c1 | 666 | 920 | 4.7 | 0 | 128 | 29.5 | 2.8 | 19.6 |  |  |  |
